Reference: ChEMBL document CHEMBL1926643, “Synthesis, anti-inflammatory activity and molecular docking studies of 2,5-diarylfuran amino acid derivatives” (Eur J Med Chem, 2012)
Active and inactive are the calls of the source. No cut-off for these calls is given here.

What was measured:
[1] = molecular target: T1, Prostaglandin G/H synthase 1 (Rattus norvegicus) (UniProt Q63921); test: Inhibition of COX-1 in rat leukocytes assessed as reduction in PGE2 production from arachidonic acid at 10 nM preincubated for 10 mins by EIA; format: cell-based
T1 sequence (whole entry): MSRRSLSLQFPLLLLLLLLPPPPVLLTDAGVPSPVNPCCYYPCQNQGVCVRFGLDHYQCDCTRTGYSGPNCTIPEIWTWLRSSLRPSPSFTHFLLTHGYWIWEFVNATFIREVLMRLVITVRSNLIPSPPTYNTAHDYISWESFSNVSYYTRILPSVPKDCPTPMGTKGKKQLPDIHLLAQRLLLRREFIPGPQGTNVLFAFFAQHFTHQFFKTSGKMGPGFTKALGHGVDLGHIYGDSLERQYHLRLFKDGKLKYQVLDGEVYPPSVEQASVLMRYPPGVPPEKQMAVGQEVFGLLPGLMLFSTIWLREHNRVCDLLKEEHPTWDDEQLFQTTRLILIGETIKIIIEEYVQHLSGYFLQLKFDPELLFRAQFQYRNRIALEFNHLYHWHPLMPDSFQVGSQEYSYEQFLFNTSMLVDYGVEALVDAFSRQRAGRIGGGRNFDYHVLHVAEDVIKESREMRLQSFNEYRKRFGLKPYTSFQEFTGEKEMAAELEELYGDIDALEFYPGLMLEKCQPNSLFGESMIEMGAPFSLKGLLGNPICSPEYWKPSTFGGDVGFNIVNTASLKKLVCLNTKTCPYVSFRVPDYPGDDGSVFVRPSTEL

[2] = Cytotoxicity against Wistar rat neutrophils assessed as reduction in cell viability at 10 nM after 18 hrs by trypan blue staining method; format: cell-based; details: neutrophil, 0.01 µM
How it was run: (§1)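 Neutrophils were elicited in male Wistar rats by intraperitoneal oyster glycogen (1%, 10 mL) and harvested after 4 h. Cells were exposed to compound at 1, 10, 100 or 1000 nM, with or without LPS, for 18 h in RPMI1640 with 10% FBS. Viability was scored by trypan blue staining against medium-only controls.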

Neutrophil [3] = test: Antiinflammatory activity in Wistar rat neutrophils assessed as decrease in PGE2 level at 10 nM after 18 hrs by EIA; format: functional, cell-based
How it was run: (§2)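 Neutrophils were taken from male Wistar rats 4 h after intraperitoneal oyster glycogen (1%, 10 mL). Cells were cultured in RPMI1640 with 10% FBS, with compound at 10 nM, with or without LPS, for 18 h. PGE₂ in the culture supernatant was quantified by EIA. Data are the mean ± s.e.m. of cells from four animals, compared against medium-only control cells.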

Neutrophil [4] = test: Antiinflammatory activity in Wistar rat neutrophils assessed as decrease in LPS-induced PGE2 secretion at 10 nM after 18 hrs by EIA; format: functional, cell-based; how it was run: as §2
[5] = Cytotoxicity against LPS-stimulated Wistar rat neutrophils assessed as reduction in cell viability at 10 nM after 18 hrs by trypan blue staining method; format: cell-based; details: neutrophil, 0.01 µM; how it was run: as §1

Row | SMILES | inhibition [1] | Activity [2] | Activity (Neutrophil [3]) | Activity (Neutrophil [4]) | Activity [5]
1 | COc1ccc(-c2ccc(-c3cccc(NC(=O)[C@H](COC(=O)c4ccccc4)NC(=O)OC(C)(C)C)c3)o2)cc1 | inactive |  |  |  | 
2 | COc1ccc(-c2ccc(-c3cccc(NC(=O)[C@H](Cc4ccccc4)NC(=O)OC(C)(C)C)c3)o2)cc1 | inactive | Non-toxic | inactive | inactive | Non-toxic
3 | COc1ccc(-c2ccc(-c3cccc(NC(=O)[C@H](CSCc4ccccc4)NC(=O)OCc4ccccc4)c3)o2)cc1 | inactive | Non-toxic | inactive | inactive | Non-toxic
4 | Cc1ccc(-c2cc(C(F)(F)F)nn2-c2ccc(S(N)(=O)=O)cc2)cc1 |  |  | inactive | Active | 
5 | COc1ccc(-c2ccc(-c3cccc(NC(=O)[C@H](CCCNC(=N)NS(=O)(=O)c4ccc(C)cc4)NC(=O)OC(C)(C)C)c3)o2)cc1 | inactive |  |  |  | 
6 | COc1ccc(-c2ccc(-c3cccc(NC(=O)[C@H](CCC(=O)OC(C)(C)C)NC(=O)OCC4c5ccccc5-c5ccccc54)c3)o2)cc1 | inactive |  |  |  | 

Now from value to compound, other results behind:

Row | inhibition [1] | SMILES | Activity [2] | Activity (Neutrophil [3]) | Activity (Neutrophil [4]) | Activity [5]
7 | inactive | COc1ccc(-c2ccc(-c3cccc(NC(=O)CNC(=O)OC(C)(C)C)c3)o2)cc1 |  |  |  | 
8 | inactive | COc1ccc(-c2ccc(-c3cccc(NC(=O)[C@H](CC(C)C)NC(=O)OC(C)(C)C)c3)o2)cc1 |  |  |  | 
9 | inactive | COc1ccc(-c2ccc(-c3cccc(NC(=O)[C@H](CCSC)NC(=O)OC(C)(C)C)c3)o2)cc1 |  |  |  | 
10 | inactive | COc1ccc(-c2ccc(-c3cccc(NC(=O)[C@H](C)NC(=O)OC(C)(C)C)c3)o2)cc1 |  |  |  | 
11 | inactive | COc1ccc(-c2ccc(-c3cccc(NC(=O)[C@@H]4CCCN4C(=O)OC(C)(C)C)c3)o2)cc1 | Non-toxic | inactive | Active | Non-toxic
12 | inactive | COc1ccc(-c2ccc(-c3cccc(NC(=O)[C@@H](NC(=O)OC(C)(C)C)C(C)C)c3)o2)cc1 | Non-toxic | inactive | inactive | Non-toxic
